Results published in paper PMC4284021 (The Journal of Pharmacy and Pharmacology, 2014).
Several values for one entry are separate records, joined by “and”; a condition that tells them apart may be missing. Equal values may be shown once. Entries after “also recorded” stand apart in the source; their conditions may differ. Marks after values point to notes of the source that are not given here.

Experiments:
Type in all cases: in vivo, human
[1] = test system: HDL-C, LDL-C, total cholesterol, triglycerides; experiment: Lipid analyses; conditions: for HDL-C: Mean % change vs placebo (90 % CI) / LDL-C: Mean % change from baseline (90% CI) / LDL-C: Mean % change vs placebo (90 % CI) / Total cholesterol: Mean % change from baseline (90% CI) / Total cholesterol: Mean % change vs placebo (90 % CI) / Triglycerides: Mean % change from baseline (90% CI) / Triglycerides: Mean % change vs placebo (90 % CI) / HDL-C: Mean % change from baseline (90% CI): day 14
In short: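 Placebo-controlled once-daily oral capsules (10–600 mg) with a low-fat meal for 14–15 days. Total cholesterol and triglycerides were measured by enzymatic methods. HDL-C was measured after dextran sulfate precipitation and centrifugation of LDL/VLDL. LDL-C was measured by a direct assay. Change from baseline was taken to Day 14 and to 2 weeks after the last dose. Emax models (Hill coefficient 1, baseline covariate) were used for HDL-C/LDL-C; linear models for total cholesterol and triglycerides.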

healthy subjects = experiment: 24-h ambulatory blood pressure monitoring; conditions: for effect on 24-h ambulatory systolic or diastolic blood pressure: 600 mg compared with placebo
In short: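 Double-blind crossover cohort (n = 15): placebo or 600 mg/day oral test compound for 14 days, then the other treatment after a 21-day washout. Subjects wore the ambulatory monitor about 12 h before Day 1 baseline. On Day 14, dosing came about 1 h after monitoring began. Readings every 20 min by day, every 30 min at night. The first hour was excluded. Value is mean SBP/DBP over the 24 h after dosing.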

HDL-C and LDL-C = experiment: Emax model of plasma evacetrapib exposure; conditions: model estimate (90% CI)
In short: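 Change from baseline in HDL-C and LDL-C on Day 14 was fitted against steady-state plasma AUC. AUC came from LC/MS/MS and non-compartmental analysis. Model: Emax, the maximal response, and EAUC50, the AUC giving 50% of the maximal response.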

[2] = Multiple-dose pharmacokinetics of evacetrapib in plasma; conditions: for CL/F: geometric mean (CV %)
In short: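 Once-daily oral doses of 10–600 mg for 14–15 days. Sampling: six serial samples on Day 1; 11 through 336 h after the last dose; trough samples on Days 2, 3, 4, 7 and 10. Acidified K2EDTA plasma was extracted by anion-exchange SPE with an isotope-labelled internal standard. Analysis by C18 LC/MS/MS, positive ion, SRM m/z 639→314. Range 1–1000 ng/ml. Parameters by non-compartmental analysis; dose proportionality on Day 14 by power model.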

[3] = 600 mg, 24-h ABPM, Day 1 (baseline), mean (90% CI)
[4] = 600 mg/day for 14 days, 24-h ABPM
[5] = 600 mg/day for 14 days, 24-h ABPM, (90% CI)
[6] = 600 mg/day, 24-h ABPM, Day 14, mean (90% CI)
[7] = AUC producing 50% of maximal response

For `Cc1cc(C)c2c(c1)[C@@H](N(Cc1cc(C(F)(F)F)cc(C(F)(F)F)c1)c1nnn(C)n1)CCCN2C[C@H]1CC[C@H](C(=O)O)CC1` [evacetrapib], the “HDL-C: Mean % change vs placebo (90 % CI)” value ([1]; 100 mg/day) was 65.61 (53.34, 77.88) ^*** %, the “LDL-C: Mean % change from baseline (90% CI)” value ([1]; 100 mg/day) was −24.47 (−27.68, −21.26) % and the “LDL-C: Mean % change vs placebo (90 % CI)” value ([1]; 100 mg/day) was −26.13 (−32.39, −19.86) ^*** %. For the same compound, the “Total cholesterol: Mean % change from baseline (90% CI)” value ([1]; 100 mg/day) was 6.83 (−4.18, 17.85) %, the “Total cholesterol: Mean % change vs placebo (90 % CI)” value ([1]; 100 mg/day) was 7.49 (−5.83, 20.81) % and the “Triglycerides: Mean % change from baseline (90% CI)” value ([1]; 100 mg/day) was −3.75 (−17.73, 10.23) %. For the same compound, the “Triglycerides: Mean % change vs placebo (90 % CI)” value ([1]; 100 mg/day) was 14.67 (−2.22, 31.57) %, the “HDL-C: Mean % change from baseline (90% CI)” value ([1]; 300 mg/day) was 75.22 (68.87, 81.58) % and the “HDL-C: Mean % change vs placebo (90 % CI)” value ([1]; 300 mg/day) was 81.56 (70.90, 92.22) ^*** %. The “LDL-C: Mean % change from baseline (90% CI)” value ([1]; 300 mg/day) was −26.39 (−29.92, −22.85) %, the “LDL-C: Mean % change vs placebo (90 % CI)” value ([1]; 300 mg/day) was −28.04 (−34.18, −21.90) ^*** % and the “Total cholesterol: Mean % change from baseline (90% CI)” value ([1]; 300 mg/day) was 15.60 (3.53, 27.67) %. For the same compound, the “Total cholesterol: Mean % change vs placebo (90 % CI)” value ([1]; 300 mg/day) was 16.25 (2.05, 30.46) %, the “Triglycerides: Mean % change from baseline (90% CI)” value ([1]; 300 mg/day) was −2.10 (−17.41, 13.21) % and the “Triglycerides: Mean % change vs placebo (90 % CI)” value ([1]; 300 mg/day) was 16.32 (−1.69, 34.34) %. For the same compound, the “decrease in LDL-C” value ([1]; 600 mg, Day 14, relative to placebo) was 29%, the “HDL-C: Mean % change from baseline (90% CI)” value ([1]; 600 mg/day) was 80.50 (73.05, 87.95) % and the “HDL-C: Mean % change vs placebo (90 % CI)” value ([1]; 600 mg/day) was 87% and 86.83 (75.96, 97.71) ^*** %. The “LDL-C: Mean % change from baseline (90% CI)” value ([1]; 600 mg/day) was −26.91 (−30.71, −23.11) %, the “LDL-C: Mean % change vs placebo (90 % CI)” value ([1]; 600 mg/day) was −28.56 (−34.76, −22.37) ^*** % and the “Total cholesterol: Mean % change from baseline (90% CI)” value ([1]; 600 mg/day) was 15.48 (7.85, 23.11) %. For the same compound, the “Total cholesterol: Mean % change vs placebo (90 % CI)” value ([1]; 600 mg/day) was 16.13 (5.44, 26.82) ^* %, the “Triglycerides: Mean % change from baseline (90% CI)” value ([1]; 600 mg/day) was −22.08 (−31.76, −12.40) % and the “Triglycerides: Mean % change vs placebo (90 % CI)” value ([1]; 600 mg/day) was −3.66 (−17.22, 9.91) %. The changes in triglycerides ([1]; 10–600 mg, Day 14) was “no statistically significant changes”, the “HDL-C change (SD) from baseline to 2 weeks after the last dose” value ([1]; 600-mg dose group) was 7.3% and the “LDL-C change (SD) from baseline to 2 weeks after the last dose” value ([1]; 600-mg dose group) was −2.6%. The “HDL-C and LDL-C after 2-week washout” value ([1]; all dose groups) was “returned to levels at or near baseline”, the “effect on 24-h ambulatory systolic or diastolic blood pressure” value (healthy subjects) was “No significant differences” and the “effect on 24-h ambulatory systolic or diastolic blood pressure” value (healthy subjects; listed as Evacetrapib) was “did not produce any significant effect”. For the same compound, the “correlation between exposure and blood pressure (Spearman's rank correlation coefficient)” value (healthy subjects; 600 mg crossover cohort, P = 0.964) was 0.00954, the “Diastolic blood pressure, Day 1 mean” value (healthy subjects; [3]) was 68.27 (64.82, 71.72) mmHg and the “Systolic blood pressure, Day 1 mean” value (healthy subjects; [3]) was 112.16 (109.12, 115.19) mmHg. For the same compound, the “Diastolic blood pressure, Difference (comparison with placebo)” value (healthy subjects; [4]) was −2.28 mmHg, the “Systolic blood pressure, Difference (comparison with placebo)” value (healthy subjects; [4]) was −1.96 mmHg and the “Diastolic blood pressure, LS mean change” value (healthy subjects; [5]) was 0.60 (−1.45, 2.65) mmHg. For the same compound, the “Systolic blood pressure, LS mean change” value (healthy subjects; [5]) was −0.27 (−2.64, 2.11) mmHg, the “Diastolic blood pressure, Day 14 mean” value (healthy subjects; [6]) was 73.72 (70.26, 77.18) mmHg and the “Systolic blood pressure, Day 14 mean” value (healthy subjects; [6]) was 118.28 (113.78, 122.77) mmHg. For the same compound, the “EAUC50 for the HDL-C model” value (HDL-C and LDL-C; [7]) was 4110 ng·h/mL, the “EAUC50 for the LDL-C model” value (HDL-C and LDL-C; [7]) was 582 (194 to 1810) ng · h/ml and the “maximum theoretical change from baseline for HDL-C (Emax)” value (HDL-C and LDL-C; after 14 days of dosing) was 126%. The “maximum theoretical change from baseline for LDL-C (Emax)” value (HDL-C and LDL-C; after 14 days of dosing) was −28.2%, the CL/F ([2]; 10 mg once daily, steady state) was 17.5 (21) l/h and the CL/F ([2]; 100 mg once daily, steady state) was 21.7 (30) l/h. The CL/F ([2]; 300 mg once daily, steady state) was 39.6 (44) l/h, the CL/F ([2]; 600 mg once daily, steady state, n = 24) was 43.6 ^e (34) l/h and the “levels of evacetrapib 3 weeks after last dose” value ([2]; 600 mg/day for 14 days, crossover cohort, 3-week washout) was “undetectable levels; also recorded: complete washout”. For the same compound, the “dose proportionality of plasma exposure” value ([2]; 10–600 mg) was “less than dose-proportional”, the “mean apparent oral clearance at steady state, range across doses” value ([2]; 10–600 mg) was 17.5 to 43.6 L/h and the “AUCt,ss for 600 mg relative to 100 mg” value ([2]; after 14 daily doses) was “approximately threefold”. The “accumulation ratio during multiple dosing” value ([2]; based on trough concentrations, between Days 1 and 14) was 2–2.5, the “levels of evacetrapib after 2-week (336 h) washout” value ([2]; each dose group) was “returned to levels at or near baseline; also recorded: decreased to near the lower limit of detection” and the half-life ([2]; human, plasma, oral) was 24 to 44 h. For the same compound, the Tmax ([2]; human, plasma, oral, 10 mg, tmax, 10 mg once daily, steady state, median (range)) was 4.02 h and the “time to steady state” value ([2]; once-daily dosing) was “approximately 10 days”.
